Measured values: ChEMBL document CHEMBL4177542, “A New Combination of a Pleuromutilin Derivative and Doxycycline for Treatment of Multidrug-Resistant Acinetobacter baumannii” (J Med Chem, 2017)
Values after ≈ are worked out from the molar mass of the structure shown.

How the values were obtained:
Acinetobacter baumannii [1] = experiment: Synergistic antibacterial activity against multidrug-resistant Acinetobacter baumannii ATCC […] at 60:1 compound to doxycycline ratio after 48 hrs by resazurin dye based microdilution broth checkerboard method; type: functional; settings: ATCC BAA 18002, 48 h
How it was run: (§1)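 Microdilution broth checkerboard of the compound combined with doxycycline, using the resazurin broth method (48 h, 37 °C, blue = no growth). ΣFIC = C_A/MIC_A + C_B/MIC_B, taken at the growth–no growth interface wells; ΣFIC below 0.5 is scored as synergy. MBC for the fixed-ratio combinations read as the 4 h resazurin endpoint.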

Escherichia coli [2] = experiment: Growth inhibition of Escherichia coli ATCC 10798 after 48 hrs by resazurin dye based microdilution method; type: functional; settings: ATCC 10798, 48 h
How it was run: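 Broth microdilution in tryptic soy broth. Mid-log cultures (OD600 0.5) treated with serial dilutions from a DMSO stock (1 mg per 100 μL) for 48 h at 37 °C. Resazurin (stock 0.02%) then added for 1 h at 37 °C. MIC is the lowest concentration staying blue; MBC is blue retained over 4 h (99.9% kill), with CFU plating when needed.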

[3] = Safety index, ratio of compound IC50 to valnemulin IC50 for African green monkey Vero cells; type: ADME, cell-based; settings: chlorocebus sabaeus, read-out: Ratio IC50
Escherichia coli [4] = experiment: Synergistic bactericidal activity against Escherichia coli ATCC 10798 at 60:1 compound to doxycycline ratio after 48 hrs by resazurin dye based microdilution broth checkerboard method; type: functional; settings: ATCC 10798, 48 h, read-out: MBC99.9
How it was run: (§2)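 Checkerboard broth microdilution of drug pairs in tryptic soy broth on mid-log cultures (OD 0.5), 48 h at 37 °C. Growth read by resazurin (pink growth, blue no growth). MBC is blue retained over 4 h, CFU plating where needed. ΣFIC = C_A/MIC_A + C_B/MIC_B, taken at the growth/no-growth interface wells; ΣFIC <0.5 counts as synergy.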

Acinetobacter baumannii [5] = experiment: Antibacterial activity against Acinetobacter baumannii ATCC 19606 infected in C57BL/6 mouse assessed as survival rate at 20 mg/kg, ip administered as single dose measured for 5 days (reference value: <20%); type: functional; settings: ATCC 19606 = CIP 70.34 = JCM 6841, ip, 120 h
How it was run: (§3)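 C57BL/6 mice (n = 5 per group; 4 untreated controls) infected intraperitoneally with A. baumannii ATCC19606 grown at 37 °C and collected by centrifugation, at a dose giving 75% death. Single intraperitoneal dose (2 to 60 mg/kg) given 1 h after infection. Mice monitored for 5 days, with death as the end point; survival rate recorded.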

Acinetobacter baumannii [6] = experiment: Synergistic bactericidal activity against multidrug-resistant Acinetobacter baumannii ATCC […] at 60:1 compound to doxycycline ratio […] by resazurin dye based microdilution broth checkerboard method; type: functional; settings: read-out: MBC99.9
Acinetobacter baumannii [7] = experiment: Antibacterial activity against Acinetobacter baumannii ATCC 19606 infected in C57BL/6 mouse assessed as survival rate at 4 mg/kg, ip administered as single dose measured for 5 days (reference value: <20%); type: functional; settings: ATCC 19606 = CIP 70.34 = JCM 6841, ip, 120 h; how it was run: as §3
Acinetobacter baumannii [8] = experiment: Potentiation of doxycycline-induced antimicrobial activity against Acinetobacter baumannii ATCC 19606 at 0.40 ug/ml in presence of 0.05 ug/ml doxycycline by microdilution broth checkerboard method; type: functional, ATCC 19606 = CIP 70.34 = JCM 6841
How it was run: (§4)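 A. baumannii ATCC 19606 in a broth microdilution checkerboard with doxycycline, 96 concentration combinations. ΣFIC = C_A/MIC_A + C_B/MIC_B, taken for wells at the growth/no-growth interface; ΣFIC <0.5 counts as synergy.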

Acinetobacter baumannii [9] = experiment: Synergistic antibacterial activity against multidrug-resistant Acinetobacter baumannii ATCC […] at 2:1 compound to doxycycline ratio after 48 hrs by resazurin dye based microdilution broth checkerboard method; type: functional; settings: ATCC BAA 18002, 48 h; how it was run: as §1
Acinetobacter baumannii [10] = experiment: Potentiation of doxycycline-induced antimicrobial activity against Acinetobacter baumannii ATCC 19606 at 0.20 ug/ml in presence of 0.05 ug/ml doxycycline by microdilution broth checkerboard method; type: functional, ATCC 19606 = CIP 70.34 = JCM 6841; how it was run: as §4
[11] = tested on: Mycobacterium tuberculosis; experiment: Synergistic bactericidal activity against Mycobacterium tuberculosis H37Rv at 2:1 compound to doxycycline ratio after 48 hrs by resazurin dye based microdilution broth checkerboard method; type: functional; settings: read-out: MBC99.9
Klebsiella pneumoniae [12] = experiment: Synergistic bactericidal activity against Klebsiella pneumoniae ATCC 8047 at 2:1 compound to doxycycline ratio after 48 hrs by resazurin dye based microdilution broth checkerboard method; type: functional; settings: ATCC 8047, 48 h, read-out: MBC99.9; how it was run: as §2
Klebsiella pneumoniae [13] = experiment: Synergistic bactericidal activity against Klebsiella pneumoniae ATCC 8047 at 35:1 compound to doxycycline ratio after 48 hrs by resazurin dye based microdilution broth checkerboard method; type: functional; settings: ATCC 8047, 48 h, read-out: MBC99.9; how it was run: as §1
Escherichia coli [14] = experiment: Synergistic antibacterial activity against Escherichia coli ATCC 10798 at 35:1 compound to doxycycline ratio after 48 hrs by resazurin dye based microdilution broth checkerboard method; type: functional; settings: ATCC 10798, 48 h; how it was run: as §2

Q: Which MIC (Acinetobacter baumannii [1]) does the source give for C=C[C@]1(C)C[C@@H](OC(=O)CSC(C)(C)CNC(=O)[C@H](N)C(C)C)[C@]2(C)[C@H](C)CC[C@]3(CC[C@@H](O)[C@H]32)[C@@H](C)[C@@H]1O here?
A: 1.56 µg/mL

Q: And the MIC (Escherichia coli [2])?
A: 3.13 µg/mL (≈ 5.52 µM)

Q: What about the selectivity ratio [3] of the same molecule?
A: 2.85

Q: What about the MBC (Escherichia coli [4]) of the same molecule?
A: 1.56 µg/mL

Q: What about the survival at 20 mg/kg (Acinetobacter baumannii [5]) of the same molecule?
A: 100%

Q: And the MBC (Acinetobacter baumannii [6])?
A: 6.25 µg/mL

Q: What about the survival at 4 mg/kg (Acinetobacter baumannii [7]) of the same molecule?
A: 80%

Q: What about the “fractional inhibitory concentration index (FICI)” value (Acinetobacter baumannii [8]) of the same molecule?
A: 0.31

Q: And the MIC (Acinetobacter baumannii [9])?
A: 1.56 µg/mL

Q: And the “fractional inhibitory concentration index (FICI)” value (Acinetobacter baumannii [10])?
A: 0.28

Q: And the MBC [11]?
A: 6.25 µg/mL

Q: What about the MBC (Klebsiella pneumoniae [12]) of the same molecule?
A: 1.56 µg/mL

Q: And the MBC (Klebsiella pneumoniae [13])?
A: 1.56 µg/mL

Q: And the MIC (Escherichia coli [14])?
A: 0.25 µg/mL
